# Reference: ChEMBL document CHEMBL5034016 (J Med Chem, 2021)
# How the values were obtained:
# [1] = tested on: Human immunodeficiency virus 1; assay: Inhibition of HIV-1 gp120 interaction with human CD4 assessed as inhibition of viral entry at 156 to […] by SPR analysis; conditions: dose lower […], dose upper […]
# [2] = Inhibition of human mAb clone 2G12 binding to HIV1 gp120 expressed in human MT4 cells by flow cytometry analysis; type: cell-based, Human immunodeficiency virus 1
# [3] = Inhibition of human mAb clone 447-52D binding to HIV1 gp120 expressed in human MT4 cells by flow cytometry analysis; type: cell-based, Human immunodeficiency virus 1
# [4] = Inhibition of mouse mAb clone 9284 binding to HIV1 gp120 expressed in human MT4 cells by flow cytometry analysis; type: cell-based, Human immunodeficiency virus 1
# [5] = Inhibition of mouse mAb clone 9305 binding to HIV1 gp120 expressed in human MT4 cells by flow cytometry analysis; type: cell-based, Human immunodeficiency virus 1
# [6] = tested on: Human immunodeficiency virus 1; assay: Anti-HIV activity against HIV-1 NL4.3 infected in PHA-stimulated human PBMC expressing CXCR-4 assessed as inhibition of virus-indued cytopathogenic effect measured after 10 days by ELISA; type: functional, organism-based; conditions: Human immunodeficiency virus 1, NL4.3, PBMC, 240 h
# [7] = tested on: Human immunodeficiency virus 1; assay: Anti-HIV activity against HIV-1 Ba-L infected in PHA-stimulated PBMC expressing CCR5 assessed as inhibition of virus-indued cytopathogenic effect measured after 10 days by ELISA; type: functional, organism-based; conditions: Human immunodeficiency virus 1, Ba-L, 240 h
# [8] = Selectivity index, ratio of CC50 for human RD cells to EC50 for antiviral activity against Enterovirus A71 infected in human RD cells; type: toxicity, cell-based; conditions: read-out: Ratio CC50/EC50
# rhinovirus A2 = assay: Antiviral activity against Human rhinovirus 2 infected in HeLa cells assessed as reduction in virus induced cytopathic effect; type: functional, organism-based; conditions: Rhinovirus A
# rhinovirus B14 = assay: Antiviral activity against Human rhinovirus 14 infected in HeLa cells assessed as reduction in virus induced cytopathic effect; type: functional, organism-based; conditions: Rhinovirus B
# [9] = tested on: Human immunodeficiency virus 1; assay: Inhibition of HIV-1 gp120 interaction with human CD4 assessed as inhibition of viral entry at 10 to 40 nM by SPR analysis relative to control; conditions: dose 10-40 nM
# Method in brief: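 His-CD4 (2 μg/mL) was captured on a Ni-chelated chip (0.5 mM NiCl2 activation). 25 nM gp120 premixed with compound (10 000 to 10 nM, fourfold steps) was injected for 2 min over reference and analysis channels. Binding % used the maximum response at end of injection relative to 25 nM gp120 alone. Regeneration was with 350 mM EDTA. Run in triplicate.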
# [10] = tested on: Human immunodeficiency virus 1; assay: Inhibition of HIV-1 gp120 interaction with human CD4 assessed as fold change in inhibition of viral entry at 10 to 40 nM by SPR analysis relative to AL-471; conditions: dose 10-40 nM
# Method in brief: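 His-CD4 at 2 μg/mL captured on a NiCl2-activated chip channel, with a reference channel alongside. 25 nM gp120 premixed with compound, 10 000 to 10 nM in fourfold steps, injected 2 min over both channels. Surface regenerated with 350 mM EDTA. Binding % from maximum response at injection end versus gp120 alone. Triplicate experiments.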
# [11] = tested on: Human immunodeficiency virus 1; assay: Potency index, ratio of AL-471 EC50 to test compound EC50 for anti-HIV activity against HIV-1 NL4.3 infected in human MT4 cells assessed as reduction in virus-indued cytopathic effect preincubated with cells for 30 mins followed by viral infection and measured after 5 days by MTS assay; type: functional; conditions: time 120.5 hrs
# [12] = tested on: Human immunodeficiency virus 1; assay: Binding affinity to CM5 sensor chip immobilized recombinant HIV-1 gp120 assessed as association constant at 12.5 to 0.1 uM by SPR analysis; conditions: dose 12.5-0.1 µM
# [13] = tested on: Human immunodeficiency virus 1; assay: Potency index, ratio of AL-471 Kd to test compound Kd for binding affinity to CM5 sensor chip immobilized recombinant HIV-1 gp120 at 12.5 to 0.1 uM measured for 4 mins by SPR analysis; conditions: dose 12.5-0.1 µM
# Enterovirus A71 = assay: Antiviral activity against Enterovirus A71 BrCr infected in human RD cells assessed as reduction in virus-induced cytopathic effect incubated for 3 days by MTS/PMS assay; type: functional, organism-based; conditions: Enterovirus A, 72 h
# [14] = Cytotoxicity against human RD cells assessed as reduction in cell viability measured after 3 days by MTS/PMS assay; type: cell-based; conditions: time 3 day
# Method in brief: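 Uninfected RD cells were treated with serial compound dilutions in the same 3-day setup as the antiviral assay. […] Multiple dose–response curves (>2) from >1 independent experiments.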
# Enterovirus [15] = assay: Antiviral activity against Enterovirus A71 harbouring VP1 S184T mutant infected in human RD cells assessed as reduction in virus induced cytopathic effect incubated for 3 days by MTS/PMS assay; type: functional, organism-based
# Enterovirus [16] = assay: Antiviral activity against Enterovirus A71 harbouring VP1 P246S mutant infected in human RD cells assessed as reduction in virus induced cytopathic effect incubated for 3 days by MTS/PMS assay; type: functional, organism-based
# Enterovirus [17] = assay: Antiviral activity against Enterovirus A71 harbouring VP1 S184T/P246S double mutant infected in human RD cells assessed as reduction in virus induced cytopathic effect incubated for 3 days by MTS/PMS assay; type: functional, organism-based
# [18] = tested on: Human immunodeficiency virus 1; assay: Anti-HIV activity against HIV-1 NL4.3 infected in human MT4 cells assessed as reduction in virus-indued cytopathic effect preincubated with cells for 30 mins followed by viral infection and measured after 5 days by MTS assay; type: functional, organism-based; conditions: Human immunodeficiency virus 1, NL4.3, MT4
# Method in brief: (§1)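 MT-4 cells (1×10^6 cells/mL) were preincubated with compound for 30 min at 37 °C, then infected with cell-line-adapted NL4.3 or ROD dosed by TCID50 of the stock. After 5 days, CPE was scored microscopically and EC50 calculated from MTS/PES reduction (A490). Mean ± SD of at least three independent experiments.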
# [19] = tested on: Human immunodeficiency virus 2; assay: Anti-HIV activity against HIV-2 ROD infected in human MT4 cells assessed as reduction in virus-indued cytopathic effect preincubated with cells for 30 mins followed by viral infection and measured after 5 days by MTS assay; type: functional, organism-based; conditions: Human immunodeficiency virus 2, ROD; method in brief: as §1
# [20] = Cytotoxicity against human MT4 cells assessed as reduction in cell viability measured after 5 days by MTS/PES assay; type: cell-based; conditions: time 5 day
# Method in brief: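 Uninfected MT-4 cells were exposed to compound for 5 days. Viability was read by MTS/PES (A490, formazan proportional to living cells). […] Mean ± SD of at least three independent experiments.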
compound,measurement,setting,value
O=C(CCOCC(COCCC(=O)NC(Cc1c(-c2cc(C(=O)O)cc(C(=O)O)c2)[nH]c2ccccc12)C(=O)O)(COCCC(=O)NC(Cc1c(-c2cc(C(=O)O)cc(C(=O)O)c2)[nH]c2ccccc12)C(=O)O)COCCC(=O)NC(Cc1c(-c2cc(C(=O)O)cc(C(=O)O)c2)[nH]c2ccccc12)C(=O)O)NC(Cc1c(-c2cc(C(=O)O)cc(C(=O)O)c2)[nH]c2ccccc12)C(=O)O (configuration not stated),inhibition,[1],50%
same,IC50,[2],> 100 µM
same,IC50,[3],> 100 µM
same,IC50,[4],> 100 µM
same,IC50,[5],> 100 µM
Cc1nnc(C(C)C)n1[C@H]1C[C@H]2CC[C@@H](C1)N2CC[C@H](NC(=O)C1CCC(F)(F)CC1)c1ccccc1 [MARAVIROC],EC50,[6],> 1 µM
same,EC50,[7],0.00448 µM
CCOC(=O)c1ccc(OCCC2CCN(c3ccc(C)nn3)CC2)cc1 [PIRODAVIR],selectivity ratio,[8],333
O=C(CCOCC(COCCC(=O)NC(Cc1c(-c2ccc(C(=O)O)cc2)[nH]c2c(-c3ccc(C(=O)O)cc3)cccc12)C(=O)O)(COCCC(=O)NC(Cc1c(-c2ccc(C(=O)O)cc2)[nH]c2c(-c3ccc(C(=O)O)cc3)cccc12)C(=O)O)COCCC(=O)NC(Cc1c(-c2ccc(C(=O)O)cc2)[nH]c2c(-c3ccc(C(=O)O)cc3)cccc12)C(=O)O)NC(Cc1c(-c2ccc(C(=O)O)cc2)[nH]c2c(-c3ccc(C(=O)O)cc3)cccc12)C(=O)O (configuration not stated),selectivity ratio,[8],667
O=C(CCC(CCC(=O)NC(Cc1c[nH]c2c(-c3cccc(C(=O)O)c3)cccc12)C(=O)O)(CCC(=O)NC(Cc1c[nH]c2c(-c3cccc(C(=O)O)c3)cccc12)C(=O)O)[N+](=O)[O-])NC(Cc1c[nH]c2c(-c3cccc(C(=O)O)c3)cccc12)C(=O)O (configuration not stated),selectivity ratio,[8],1
O=C(CCC(CCC(=O)NC(Cc1c[nH]c2c(-c3cc(C(=O)O)cc(C(=O)O)c3)cccc12)C(=O)O)(CCC(=O)NC(Cc1c[nH]c2c(-c3cc(C(=O)O)cc(C(=O)O)c3)cccc12)C(=O)O)[N+](=O)[O-])NC(Cc1c[nH]c2c(-c3cc(C(=O)O)cc(C(=O)O)c3)cccc12)C(=O)O (configuration not stated),selectivity ratio,[8],63
O=C(CCOCC(COCCC(=O)NC(Cc1c[nH]c2c(-c3cccc(C(=O)O)c3)cccc12)C(=O)O)(COCCC(=O)NC(Cc1c[nH]c2c(-c3cccc(C(=O)O)c3)cccc12)C(=O)O)COCCC(=O)NC(Cc1c[nH]c2c(-c3cccc(C(=O)O)c3)cccc12)C(=O)O)NC(Cc1c[nH]c2c(-c3cccc(C(=O)O)c3)cccc12)C(=O)O (configuration not stated),selectivity ratio,[8],20
O=C(CCOCC(COCCC(=O)NC(Cc1c[nH]c2c(-c3cc(C(=O)O)cc(C(=O)O)c3)cccc12)C(=O)O)(COCCC(=O)NC(Cc1c[nH]c2c(-c3cc(C(=O)O)cc(C(=O)O)c3)cccc12)C(=O)O)COCCC(=O)NC(Cc1c[nH]c2c(-c3cc(C(=O)O)cc(C(=O)O)c3)cccc12)C(=O)O)NC(Cc1c[nH]c2c(-c3cc(C(=O)O)cc(C(=O)O)c3)cccc12)C(=O)O (configuration not stated),selectivity ratio,[8],157
O=C(CCOCC(COCCC(=O)NC(Cc1c(-c2cc(C(=O)O)cc(C(=O)O)c2)[nH]c2c(-c3cc(C(=O)O)cc(C(=O)O)c3)cccc12)C(=O)O)(COCCC(=O)NC(Cc1c(-c2cc(C(=O)O)cc(C(=O)O)c2)[nH]c2c(-c3cc(C(=O)O)cc(C(=O)O)c3)cccc12)C(=O)O)COCCC(=O)NC(Cc1c(-c2cc(C(=O)O)cc(C(=O)O)c2)[nH]c2c(-c3cc(C(=O)O)cc(C(=O)O)c3)cccc12)C(=O)O)NC(Cc1c(-c2cc(C(=O)O)cc(C(=O)O)c2)[nH]c2c(-c3cc(C(=O)O)cc(C(=O)O)c3)cccc12)C(=O)O (configuration not stated),selectivity ratio,[8],2500
same,EC50,rhinovirus A2,> 50 µM
same,EC50,rhinovirus B14,> 50 µM
same,inhibition,[9],50%
same,IC50,[2],> 100 µM
same,IC50,[5],> 100 µM
same,fold change (FC),[10],16
same,Ratio EC50,[11],3.5
same,ka,[12],3.34 10^3/M/s
same,Ratio,[13],6
O=C(CCC(CCC(=O)N[C@H](Cc1c[nH]c2ccccc12)C(=O)O)(CCC(=O)N[C@H](Cc1c[nH]c2ccccc12)C(=O)O)NC(=O)CCOCC(COCCC(=O)NC(CCC(=O)N[C@H](Cc1c[nH]c2ccccc12)C(=O)O)(CCC(=O)N[C@H](Cc1c[nH]c2ccccc12)C(=O)O)CCC(=O)N[C@H](Cc1c[nH]c2ccccc12)C(=O)O)(COCCC(=O)NC(CCC(=O)N[C@H](Cc1c[nH]c2ccccc12)C(=O)O)(CCC(=O)N[C@H](Cc1c[nH]c2ccccc12)C(=O)O)CCC(=O)N[C@H](Cc1c[nH]c2ccccc12)C(=O)O)COCCC(=O)NC(CCC(=O)N[C@H](Cc1c[nH]c2ccccc12)C(=O)O)(CCC(=O)N[C@H](Cc1c[nH]c2ccccc12)C(=O)O)CCC(=O)N[C@H](Cc1c[nH]c2ccccc12)C(=O)O)N[C@H](Cc1c[nH]c2ccccc12)C(=O)O,EC50,Enterovirus A71,0.3 µM
same,CC50 at 72 h,[14],24.9 µM
same,EC50,Enterovirus [15],2 µM
same,EC50,Enterovirus [16],4.7 µM
same,EC50,Enterovirus [17],8.9 µM
O=C(CCC(CCC(=O)NC(Cc1c[nH]c2c(-c3ccc(C(=O)O)cc3)cccc12)C(=O)O)(CCC(=O)NC(Cc1c[nH]c2c(-c3ccc(C(=O)O)cc3)cccc12)C(=O)O)[N+](=O)[O-])NC(Cc1c[nH]c2c(-c3ccc(C(=O)O)cc3)cccc12)C(=O)O (configuration not stated),EC50,Enterovirus A71,61.6 µM
same,CC50 at 72 h,[14],> 61 µM
same,selectivity ratio,[8],1
same,EC50,[18],12 µM
same,EC50,[19],49.7 µM
same,CC50 at 120 h,[20],> 100 µM
O=C(CCOCC(COCCC(=O)NC(Cc1c[nH]c2c(-c3ccc(C(=O)O)cc3)cccc12)C(=O)O)(COCCC(=O)NC(Cc1c[nH]c2c(-c3ccc(C(=O)O)cc3)cccc12)C(=O)O)COCCC(=O)NC(Cc1c[nH]c2c(-c3ccc(C(=O)O)cc3)cccc12)C(=O)O)NC(Cc1c[nH]c2c(-c3ccc(C(=O)O)cc3)cccc12)C(=O)O (configuration not stated),selectivity ratio,[8],60
O=C(CCC(CCC(=O)NC(Cc1c(-c2cc(C(=O)O)cc(C(=O)O)c2)[nH]c2c(-c3cc(C(=O)O)cc(C(=O)O)c3)cccc12)C(=O)O)(CCC(=O)NC(Cc1c(-c2cc(C(=O)O)cc(C(=O)O)c2)[nH]c2c(-c3cc(C(=O)O)cc(C(=O)O)c3)cccc12)C(=O)O)[N+](=O)[O-])NC(Cc1c(-c2cc(C(=O)O)cc(C(=O)O)c2)[nH]c2c(-c3cc(C(=O)O)cc(C(=O)O)c3)cccc12)C(=O)O (configuration not stated),EC50,Enterovirus A71,0.2 µM
same,CC50 at 72 h,[14],> 100 µM
same,selectivity ratio,[8],526
same,EC50,[18],0.04 µM
same,EC50,[19],0.07 µM
same,CC50 at 120 h,[20],> 100 µM
O=C(CCC(CCC(=O)NC(Cc1c(-c2cc(C(=O)O)cc(C(=O)O)c2)[nH]c2ccccc12)C(=O)O)(CCC(=O)NC(Cc1c(-c2cc(C(=O)O)cc(C(=O)O)c2)[nH]c2ccccc12)C(=O)O)[N+](=O)[O-])NC(Cc1c(-c2cc(C(=O)O)cc(C(=O)O)c2)[nH]c2ccccc12)C(=O)O (configuration not stated),selectivity ratio,[8],203
